Screening data deposited in PubChem by Johns Hopkins Ion Channel Center.
Shown are actives, neighbours in structure and some others; about 3.8% of the full set was active somewhere.
KCNK9 inh – KCNK9 potassium channel inhibitors, primary screen, HEK293 cells, thallium flux | B-score at 10 µM | AID 488922, 2010 | Potassium channel subfamily K member 9 (Homo sapiens), Q9NPC2 | FluxOR thallium flux fluorescence; active compounds read low | actives 1.2% (n = 310,000);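 active = ratio B-score over 3 SD below the library mean, with starting fluorescence within 5 SD of its mean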;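 also: negative B-score means less thallium flux so channel inhibition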
KCNK3 inh – human KCNK3 channel inhibitors, primary screen, CHO cells, FluxOR thallium flux, B-score; Potassium channel subfamily K member 3 (Homo sapiens), O14649; FluxOR fluorescence; active compounds read low; B-score at 10 µM; actives 0.84% (n = 340,000);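 active = B-score under library mean minus 4 SD, starting fluorescence ratio at most library mean plus 5 SD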;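 also: more negative B-score means stronger inhibition of thallium flux through KCNK3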
KCNQ1 inh – inhibitors of human KCNQ1 channel, primary screen, cell-based, thallium flux, high-throughput | Potassium voltage-gated channel subfamily KQT member 1 (Homo sapiens), P51787 | CHO-K1 KCNQ1, FluxOR thallium flux fluorescence; active compounds read high | B-score at 10 µM | actives 1.3% (n = 310,000);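 active = compounds whose thallium flux B-score, printed positive for inhibition, exceeds three library SD while starting fluorescence stays within three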;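 also: channel opened by potassium depolarization with thallium stimulus after 20 min compound exposure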
Target sequence (P51787 whole entry, looked up): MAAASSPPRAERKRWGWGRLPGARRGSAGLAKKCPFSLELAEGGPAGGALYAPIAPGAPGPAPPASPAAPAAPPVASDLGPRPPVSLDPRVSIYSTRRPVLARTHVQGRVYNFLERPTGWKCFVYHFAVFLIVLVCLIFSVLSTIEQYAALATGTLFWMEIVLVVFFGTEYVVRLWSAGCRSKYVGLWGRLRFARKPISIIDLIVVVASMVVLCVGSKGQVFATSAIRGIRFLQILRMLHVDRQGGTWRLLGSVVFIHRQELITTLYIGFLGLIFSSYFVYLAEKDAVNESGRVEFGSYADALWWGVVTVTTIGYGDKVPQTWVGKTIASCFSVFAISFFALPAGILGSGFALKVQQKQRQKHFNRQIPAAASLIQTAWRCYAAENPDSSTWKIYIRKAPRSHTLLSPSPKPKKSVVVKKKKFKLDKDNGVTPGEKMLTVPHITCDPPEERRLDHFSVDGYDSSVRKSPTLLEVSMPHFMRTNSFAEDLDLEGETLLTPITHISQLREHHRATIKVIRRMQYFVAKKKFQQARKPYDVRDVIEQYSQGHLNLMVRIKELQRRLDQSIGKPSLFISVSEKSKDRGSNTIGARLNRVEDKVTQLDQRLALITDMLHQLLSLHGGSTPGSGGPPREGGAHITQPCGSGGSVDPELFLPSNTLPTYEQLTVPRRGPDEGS
Kir21 inh – inhibitors of mouse Kir2.1 inward-rectifier potassium channel | Inward rectifier potassium channel 2 (Mus musculus), P35561 | HEK293-Kir2.1, FluxOR thallium flux fluorescence; active compounds read low | B-score at 10 µM | actives 0.85% (n = 310,000) | AID 1672, 2009;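 active = fluorescence ratio B-score at or below minus 3 SD of library scores, with starting-brightness B-score within 2 SD, cut at about -4.2 in these data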;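 also: channel flux triggered by added potassium and thallium sulfate stimulus; B-score of peak minus minimum fluorescence over baseline after thallium stimulus; more negative B-score means stronger Kir2.1 block with less thallium influx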
hERG rescue – hERG rescue from dofetilide block, primary screen, cell-based, CHO-hERG, FluxOR thallium flux, dofetilide IC70. Voltage-gated inwardly rectifying potassium channel KCNH2 (Homo sapiens), Q12809. dofetilide IC70 present. activation (rescue from dofetilide block), less the hit threshold, % at 10 µM. actives 0.51% (n = 310,000). AID 1511, 2009;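 active = activation above the mean of controls blocked by dofetilide plus 5 SD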;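 also: thallium influx through hERG after potassium depolarization seen as dye fluorescence rise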
KCNQ1 pot – potentiators or activators of KCNQ1 channel, primary screen, cell-based, thallium flux, high-throughput; Potassium voltage-gated channel subfamily KQT member 1 (Homo sapiens), P51787; CHO-K1 KCNQ1, thallium flux FluxOR fluorescence; active compounds read high; B-score at 10 µM; actives 0.35% (n = 310,000);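 active = fluorescence ratio B-score, a plate-corrected score, at least three library SD, with initial intensity B-score within 5 SD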
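Doses: Single concentration per compound, DMSO matched to controls | Test system: KCNQ1-transfected CHO-K1 cells | Timing: 90 min dye loading and 20 min compound exposure, both at room temperature | Measured by: Kinetic FluxOR thallium fluorescence, 10-s 1-Hz baseline, 110-s post-stimulus read | Medium: Assay buffer with matched DMSO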
KCNQ1 inh valid – KCNQ1 potassium channel inhibitors, confirmation, cell-based, Tl flux, duplicate | shares compounds with KCNQ1 inh | KCNQ1 cell line, FluxOR thallium flux fluorescence | inhibition, % at 10 µM | actives 93% (n = 1,600);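 active = primary screen active, with duplicate mean exceeding buffer control mean plus 3 SD of buffer wells, cut at about 28% in these data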;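 also: 0% = buffer control ratio and 100% = XE991 inhibitor control ratio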
CHO Tl flux – thallium flux effects in parental CHO cells, counter-screen for KCNQ1 inhibitor project, cell-based, Tl flux | shares compounds with KCNQ1 inh | parental CHO-K1, FluxOR thallium flux fluorescence ratio; active compounds read low; zero means no signal rise above baseline | fluorescence ratio (Tl flux) at 10 µM | actives 21% (n = 1,600);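 active = mean of duplicate thallium-flux fluorescence ratios in parental host cells more than 5 SD below the buffer control mean, cut at about 0.38 in these data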;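 also: ratio is peak minus minimum fluorescence divided by baseline fluorescence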
KCNQ1 APC inh – KCNQ1 channel inhibitors, confirmation, orthogonal assay, cell-based, automated electrophysiology; shares compounds with KCNQ1 inh; KCNQ1-CHO cells, automated patch clamp current; calls only at 10 µM; actives 20% (n = 490);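 active = KCNQ1 current drop exceeding 3 SD of negative control wells, seen in both duplicate runs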;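 also: steady state current during a 2 s step from -80 to +40 mV; negative values mean current inhibition and positive values mean potentiation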
KCNQ2 inh – KCNQ2 channel inhibition, selectivity assay for KCNQ1 inhibitor project, cell-based; shares compounds with KCNQ1 inh; KCNQ2 cells, FluxOR thallium flux fluorescence; inhibition, % at 10 µM; actives 71% (n = 1,600); AID 651746, 2012;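 active = mean percent inhibition of the KCNQ2 thallium signal more than 5 SD above the buffer-only control wells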;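 also: KCNQ2 expressed in CHO cells; 0% = buffer control wells and 100% = XE-991 inhibitor control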
KCNQ1 KCNE1 spec – KCNQ1/KCNE1 channel inhibition, selectivity assay for KCNQ1 inhibitor project, CHO-K1 cells, thallium flux, FluxOR; shares compounds with KCNQ1 inh; FluxOR thallium flux fluorescence; inhibition, % at 10 µM; actives 77% (n = 1,600); AID 652147, 2013;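 active = mean percent inhibition of duplicate wells above the buffer-only control mean plus 3 SD of those controls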;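 also: 0% = buffer only wells and 100% = XE-991 inhibitor control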
KCNK9 inh conf – KCNK9 potassium channel inhibitors, confirmation, HEK293 cells, thallium flux, duplicate. AID 492992, 2010. FluxOR thallium flux fluorescence. actives 43% (n = 4,900). inhibition, % at 10 µM. shares compounds with KCNK9 inh;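 active = thallium signal inhibited by more than 5 SD of the compound-free buffer control wells, on both duplicate plates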;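 also: 0% = assay buffer control wells without compound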
Kir2-1 spec – mouse Kir2.1 channel inhibition, confirmation, selectivity assay for KCNK9 modulator project, cell-based, HEK293, thallium flux. shares compounds with KCNK9 inh. Kir2.1 cells, FluxOR thallium flux fluorescence. inhibition, % at 10 µM. actives 4% (n = 4,900);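 active = thallium signal drop more than 5 SD beyond the mean of the no-compound control wells, seen in both duplicate plates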;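 also: signal is fluorescence rise after thallium addition divided by baseline fluorescence; plate controls were assay buffer only for no effect and full block by chlorpromazine control for full effect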
HEK293 Tl ctr – thallium flux in non-induced HEK293 cells, confirmation, counter-screen for KCNK9 inhibitor project, cell-based, second counter screen, non-induced KCNK9-HEK293 | inhibition, % at 10 µM | shares compounds with KCNK9 inh | actives 40% (n = 4,900) | FluxOR thallium flux | AID 492997, 2010;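 active = thallium signal drop beyond 5 SD of the untreated control mean, on both duplicate plates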;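 also: plate controls were buffer only IC0 wells for no effect and SID17386958 at its maximal inhibitory level for full effect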
An asterisk follows results filed as active; i = inactive; . = no result given; + = active, no number.

SMILES | KCNK9 inh | KCNK3 inh | KCNQ1 inh | Kir21 inh | hERG rescue | KCNQ1 pot | KCNQ1 inh valid | CHO Tl flux | KCNQ1 APC inh | KCNQ2 inh | KCNQ1 KCNE1 spec | KCNK9 inh conf | Kir2-1 spec | HEK293 Tl ctr
COc1ccc(Cl)cc1S(=O)(=O)NC(C)C(=O)NCc1ccc2c(c1)OCO2 (configuration not stated) | i | i | i | 1.1 | -3 | i | . | . | . | . | . | . | . | .
O=C(Nc1cccc(Cl)c1)Nc1ccc(Br)cc1F | i | i | 9* | -0.1 | -13 | i | 52* | 0.55 | . | i | i | . | . | .
O=C(Nc1nc(-c2cccs2)c(C(=O)C(F)(F)F)s1)c1ccccc1 | i | i | 7* | 2.5 | -12 | i | 25* | 0.48 | . | i | i | . | . | .
CN1/C(=C\C(=O)Nc2cccc(Cl)c2)C(C)(C)c2ccccc21 | -8.2* | i | 9* | 0.41 | -14 | i | 120* | 0.39 | i | 125%* | 169%* | 45%* | i | 34%*
CC(=O)c1ccc2c(c1)C1C=CCC1C(c1cc3c(cc1Br)OCO3)N2 (configuration not stated) | -8.7* | i | 8* | -1.1 | -22 | i | 140* | 0.42 | i | 99%* | 145%* | 50%* | i | 37%*
Cc1ccccc1CN1CCN(S(=O)(=O)c2ccc(Cl)s2)CC1 | i | i | 6* | 0.03 | -14 | i | 90* | 0.37* | . | 122%* | 118%* | i | i | 29%*
CC1=C(C)CC2C(C1)C(=O)c1ccc(Br)cc1S2(=O)=O (configuration not stated) | . | i | . | . | . | . | . | . | . | . | . | . | . | .
Cc1csc(NC(=O)c2c(O)c3c(n(CC(C)C)c2=O)CCCC3)n1 | -14* | -9.8* | 10* | 0.03 | -2 | i | 104* | 0.48 | i | 108%* | 90%* | 55%* | i | 35%*
S=C(c1ccc(-c2cccc(Cl)c2)o1)N1CCCCC1 | -8.8* | i | 6* | 0.12 | -9 | i | 92* | 0.41 | i | 87%* | 100%* | 32%* | i | 32%*
COc1cc(C)ccc1OCCOCCOc1cc(C)c(C)cc1Br | i | i | i | -1 | -11 | i | . | . | . | . | . | i | i | i
CCC(CC)NC(=O)Nc1ccc(F)c(Cl)c1 | -8.6* | i | 9* | -0.4 | -12 | i | 44* | 0.55 | . | i | 62%* | 44%* | i | i
Oc1ccc(N2CCN(c3nnnn3-c3ccccc3)CC2)cc1 | i | i | i | -0.05 | -12 | i | . | . | . | . | . | . | . | .
CC(Oc1cccc(Cl)c1)C(=O)NCc1ccc(S(N)(=O)=O)cc1 (configuration not stated) | i | i | i | 1.2 | -16 | i | . | . | . | . | . | . | . | .
SC(COCc1ccccc1)CN1CCN(Cc2ccc3c(c2)OCO3)CC1 (configuration not stated) | i | i | i | -0.49 | -13 | i | . | . | . | . | . | i | i | i
Cc1[nH]n(-c2ccc(Cl)cc2)c(=O)c1C(=O)c1ccccc1 | i | i | i | 0.97 | -8 | i | . | . | . | . | . | . | . | .
Cc1ccc(CNC(=O)CS(=O)Cc2nc(-c3ccccc3F)oc2C)cc1 (configuration not stated) | i | i | i | 2 | -9 | i | . | . | . | . | . | . | . | .
COc1ccc(-c2csc(Nc3ncccc3C)n2)cc1 | i | i | i | 0.2 | -9 | i | . | . | . | . | . | i | i | i
Cn1ncc(Cl)c1C(=O)N1CCN(c2ccc(Cl)c(Cl)c2)CC1 | -10* | i | 12* | 0.38 | -20 | i | 120* | 0.43 | i | 98%* | 87%* | 42%* | i | 26%*
C[C@@H]1COC(=O)[C@H](CC(=O)OC(C)(C)C)C/C=C\C[C@@H](CC(=O)N[C@H](CO)Cc2ccccc2)C(=O)N1 | . | i | . | . | . | . | . | . | . | . | . | . | . | .
Cc1cc(C)c2c(N)c(C(=O)c3ccc(Cl)cc3)sc2n1 | i | i | i | -2 | -3 | i | . | . | . | . | . | . | . | .
CC(=O)c1sc2nc(-c3cccs3)cc(C(F)(F)F)c2c1N | -9.1* | i | 7* | -3.7 | -4 | i | 104* | 0.29* | . | i | 154%* | 42%* | 30%* | 66%*
Cc1cccc(N(CC(=O)NC2CC3CCC2C3)S(=O)(=O)c2ccccc2)c1 (configuration not stated) | i | i | 6* | -0.33 | -7 | i | 50* | 0.43 | . | 79%* | 61%* | i | i | i
COc1ccc(-c2ocnc2C(=O)N2CCN(C(c3ccccc3)c3ccccc3)CC2)cc1 | -14* | i | 8* | -0.1 | -12 | i | 80* | 0.42 | . | 88%* | 94%* | 68%* | i | 36%*
